Source: PubChem BioAssay (Sanford-Burnham Center for Chemical Genomics)
TNAP inh no acc = human TNAP enzyme inhibitors, primary screen, biochemical, luminescent, no phosphate acceptor, uHTS; inhibition, % at 20 µM; hit rate 0.26% among 200,000; purified TNAP, CDP-star luminescence, 30 min; Alkaline phosphatase, tissue-nonspecific isozyme (Homo sapiens), P05186;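 active means tissue-nonspecific alkaline phosphatase inhibition above about 50% at 20 µM in the single-dose screen, limit read from the data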;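 further: 0% = DMSO negative control and 100% = EDTA positive control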
Target sequence (P05186 whole entry, looked up): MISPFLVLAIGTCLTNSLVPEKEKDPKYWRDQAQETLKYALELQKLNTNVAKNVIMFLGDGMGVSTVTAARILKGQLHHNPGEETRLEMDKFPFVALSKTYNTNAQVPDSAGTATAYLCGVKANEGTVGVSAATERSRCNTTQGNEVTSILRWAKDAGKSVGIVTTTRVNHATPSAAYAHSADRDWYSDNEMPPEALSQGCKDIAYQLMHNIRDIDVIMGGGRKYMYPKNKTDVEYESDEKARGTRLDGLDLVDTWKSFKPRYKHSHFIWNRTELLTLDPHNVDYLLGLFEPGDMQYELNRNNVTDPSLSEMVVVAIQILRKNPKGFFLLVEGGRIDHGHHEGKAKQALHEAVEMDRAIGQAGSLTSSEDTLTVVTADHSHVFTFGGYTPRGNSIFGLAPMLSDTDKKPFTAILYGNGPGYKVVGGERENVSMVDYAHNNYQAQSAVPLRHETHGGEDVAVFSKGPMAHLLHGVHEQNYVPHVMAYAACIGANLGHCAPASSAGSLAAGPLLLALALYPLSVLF
TNAP inh hi DEA = human TNAP enzyme inhibitors, primary screen, biochemical, luminescent, high phosphate acceptor level, uHTS; Alkaline phosphatase, tissue-nonspecific isozyme (Homo sapiens), P05186; purified TNAP, CDP-star luminescence, 1 M DEA; inhibition, % at 20 µM; hit rate 0.03% among 200,000;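 active means over 50% inhibition of tissue-nonspecific alkaline phosphatase at 20 µM in the single-dose screen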;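 further: plate controls were DMSO wells for no effect and EDTA-quenched wells as full inhibition for full effect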
PMI act satM6P = human PMI activators, high substrate, primary screen, biochemical, fluorescence intensity, near-saturating mannose 6-phosphate; hit rate 0.34% among 190,000; coupled PMI enzyme assay, resazurin fluorescence, 20 min; hits give high values; 1 = untreated enzyme, 0 = substrate-free blank; AID 1216, 2008; activation factor at 20 µM;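 active means activation factor of 2 or more at 20 µM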
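Material: human phosphomannose isomerase with PGI, G6PDH, diaphorase coupling enzymes; amount: PMI at 15 ng/mL final; also added: Mannose-6-phosphate 1.0 mM (near-saturating) plus 0.22 mM NADP+; incubation: enzyme reaction with compound 20 min at room temperature; signal: resorufin fluorescence (Ex 544/Em 590 nm) from resazurin via diaphorase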
PMI act = activators of human PMI, primary screen, biochemical, fluorescence intensity, near-Km mannose 6-phosphate. Mannose-6-phosphate isomerase (Homo sapiens), P34949. purified human PMI, coupled resazurin fluorescence, 20 min; hits give high values; 1 = vehicle control, 0 substrate-free wells. activation factor at 20 µM. hit rate 0.005% among 190,000;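 active means activation factor of 2 or more at 20 µM, relative to plate controls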
TNAP act hiacc = TNAP activators at high phosphate acceptor level, primary screen, biochemical, luminescence, uHTS | activation factor at 20 µM | purified TNAP, CDP-star luminescence, 1 M DEA, 30 min; hits give high values; 0 = EDTA background, 1 = DMSO-only activity | AID 1136, 2008 | 200,000 tested, under 10 active;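 active means activation factor at least 2 at 20 µM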
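Assay system: human TNAP; Input: enzyme diluted 1/800 final; Reagent: CDP-star luminogenic substrate at 100 µM final; Timing: 30 min, room temperature; Signal: luminescence; Evaluation: TNAP activation factor scaled between EDTA and DMSO control wells.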
The depositor's hits bear a star. Only some compounds are listed: those with a hit (about 0.64% of all), similar ones and a draw of the others.

SMILES | TNAP inh no acc | TNAP inh hi DEA | PMI act satM6P | PMI act | TNAP act hiacc
CN1CCC2(CC1)N=C(c1ccc(F)cc1)C(=S)N2C(=O)c1ccc(C(C)(C)C)cc1 | -3 | -3 | 1.1 | 1 | 1
COCCn1c(=O)[nH]c2cc(C(=O)NCCc3ccc(S(N)(=O)=O)cc3)ccc2c1=O | -13 | -8 | 1.1 | 1 | 1.1
Nc1nc(Cl)cc(N2CCCC2)n1 | -8 | -4 | 0.5 | 0.7 | 1
O=C(Cn1cncn1)NCc1cc(F)ccc1F | -13 | -6 | 1.1 | 1 | 1.1
CC(C)C(=O)n1nc(-c2cccnc2)nc1NCc1cccs1 | 42 | -2 | 1 | 1 | 1
COC(=O)c1cc(-c2ccc(Br)cc2)n[nH]1 | 79* | 0 | 1 | 1 | 1
CC(C)(C)c1nc2ccccc2c2nnc(SCC(=O)Nc3nc4ccccc4s3)n12 | 4 | 52* | 1 | 1 | 0.5
CSc1nncn1/N=C/c1ccc([N+](=O)[O-])cc1 | -5 | 1 | 1 | 1 | 1
O=C(O)C/C=C(\NC(=O)OCc1ccccc1)C(=O)OCc1ccccc1 | 1 | -6 | 2.6* | 1.9 | 1.1
CCOc1ccc(C(c2c(C)[nH][nH]c2=O)c2c(C)[nH][nH]c2=O)cc1OC | 47 | 65* | 0.6 | 0.7 | 0.4
CC(C)CSC1=NSC2=NC(=O)/C(=C\c3coc4ccccc4c3=O)C(=N)N12 | 13 | 6 | 2* | 1.6 | 0.9
c1csc(-c2nn3c(Cn4nnc5ccccc54)nnc3s2)c1 | 62* | -4 | 0.9 | 0.9 | 1
CNC(=O)c1cc2cc(OC)ccc2oc1=O | -14 | -2 | 1.1 | 1.1 | 1
Cc1ccc(N2C(=O)C3C(C2=O)C(C(=O)c2ccc(Cl)cc2)N2CCCC32)cc1 (configuration not stated) | -6 | 3 | 2* | 1.6 | 1
CCS(=O)(=O)n1nc(-c2ccc(Cl)cc2)nc1N | 12 | 3 | 0.9 | 0.9 | 1
O=C1Nc2cc(S(=O)(=O)N3CCCC3)ccc2N2CCCC12 (configuration not stated) | -24 | -5 | 2* | 1.3 | 1.1
Nc1c(C(=O)NCC2CCCO2)sc2nc3c(c(-c4ccco4)c12)CC/C3=C\c1ccco1 (configuration not stated) | 15 | 17 | 1 | 1.2 | 0.8
O=C(CSc1nc2ccccc2s1)Nc1ccc(Cl)c(C(=O)O)c1 | -7 | 4 | 2.3* | 1.4 | 1
CCOC(=O)c1c2c3c(cccc3[nH]c1=O)C(=O)c1ccccc1-2 | -7 | 3 | 1.3 | 1.4 | 1
Cc1ccsc1CNC1C2CC3CC(C2)CC1C3 (configuration not stated) | -6 | -4 | 1 | 1 | 1
CCC(=O)NNc1ccc(Br)cc1 | -9 | -3 | 2.8* | 2* | 1
Cc1cc(NC(=O)CSc2n[nH]c(-c3cccs3)n2)no1 | 9 | -3 | 0.9 | 0.8 | 1
Cc1nc([N+](=O)[O-])c(Sc2nc3ccccc3n2C)n1Cc1ccccc1 | -9 | -4 | 1 | 1 | 1
COc1cccc(C2C=C(Nc3ccccc3)C(=O)N2c2ccccc2)c1 (configuration not stated) | -2 | -6 | 2.2* | 1.7 | 1.1
CC(C)(C)C1CCC(=NNC(=O)C(=O)NCc2cccnc2)CC1 (configuration not stated) | -14 | -2 | 0.9 | 1 | 1
SMILES | TNAP inh no acc | TNAP inh hi DEA | PMI act satM6P | PMI act | TNAP act hiacc
O=C(COC(=O)C1CC(=O)N(Cc2ccccc2)C1)c1ccc(F)cc1 (configuration not stated) | -8 | -2 | 1.1 | 1.1 | 1
Nc1c(C(=O)Nc2nc3ccccc3s2)sc2nc(-c3cccs3)ccc12 | 10 | 6 | 0.9 | 0.9 | 0.9
CCN(Cc1ccncc1)Cc1cn[nH]c1-c1ccc(OC)cc1F | 55* | -6 | 0.7 | 0.9 | 1.1
C/C(=N\NC(=O)c1ccccc1)c1cc2cc([N+](=O)[O-])ccc2oc1=O | 19 | 58* | 1.1 | 0.9 | 0.4
COc1ccc(CNc2nc3ccccc3n2Cc2ccccc2)cc1OC | -15 | -3 | 1 | 1 | 1
C/C(N)=C(/C#N)C(=O)CSc1n[nH]c(-c2cccs2)n1 | 62* | -4 | 1 | 1.1 | 1
O=C(NNc1cccc(Cl)c1)c1cccnc1Cl | -6 | 1 | 2* | 1.7 | 1
Cc1ccc(-c2cc3cccc[n+]3cc2-c2ccc(C)cc2)cc1 | -2 | -2 | 1 | 1 | 1
